# Published values of several laboratories.
# Protocols differ between the studies behind these lines.
# Target: Serine/threonine-protein kinase 16 (STK16, Homo sapiens, UniProt O75716)
SMILES,effect on,method,concentration,remaining binding
CN(C)c1nccc(-c2cnn3ncccc23)n1,binding,,1 µM,87%
O=C(c1ccc(Nc2nccc(-c3cc4ccccc4s3)n2)cc1)N1CCC(N2CCCC2)CC1,binding,competition with immobilised ligand,1 µM,18%
CN(C)c1ncc(F)c(-c2cnn3ncccc23)n1,binding,,1 µM,87%
CCN1CCN(Cc2ccc(C(=O)Nc3ccc(C)c(Oc4ccc5c(c4)CC(=O)N5)c3)cc2C(F)(F)F)CC1,binding,competition with immobilised ligand,1 µM,100%
COc1cc(Nc2nccc(-c3cnn4nc(OC)ccc34)n2)cc(C(F)(F)F)c1,binding,competition with immobilised ligand,1 µM,53%
CNC(=O)[C@@H]1CC[C@@H](n2c(-c3ccc4cnccc4c3)nc3ccc(C(=O)NCc4cccc(C(N)=O)c4)cc32)C1,binding,competition with immobilised ligand,1 µM,100%
COc1ncc2cc3ccccc3nc2c1C#N,cell-free assay,competition with immobilised ligand,5 µM,90%
FC(F)(F)Oc1cccc(-c2cnc3ccc(-c4ccncc4)nn23)c1,binding,competition with immobilised ligand,5 µM,40%
CN(C)CC#Cc1ccc(OCCCc2sc(N3CCc4cccc(C(=O)Nc5nc6ccccc6s5)c4C3)nc2C(=O)O)c(F)c1,cell-free assay,competition with immobilised ligand,1 µM,92%
N[C@@H]1CCN(c2nccc(-c3cnn4ncccc34)n2)C1,binding,,1 µM,100%
CCCOc1ccc([C@H]2[C@H](C(=O)O)[C@@H](c3ccc4c(c3)OCO4)CN2CC(=O)Nc2c(CC)cccc2CC)cc1,cell-free assay,competition with immobilised ligand,1 µM,72%
c1cnn2ncc(-c3ccnc(N4CCC45COC5)n3)c2c1,binding,,1 µM,78%
O=C(c1ccc(Nc2ncc(Cl)c(-c3ccc(Cl)s3)n2)cc1)N1CCC(N2CCCC2)CC1,binding,competition with immobilised ligand,1 µM,0.05%
CNC(=O)Nc1ccc2c(c1)CC[C@@]21OC(=O)N(CC(=O)N(Cc2ccc(F)cc2)[C@@H](C)C(F)(F)F)C1=O,cell-free assay,competition with immobilised ligand,1 µM,84%
CN(C)c1nccc(-c2cnc3ncccn23)n1,binding,,1 µM,92%
COc1cccc(CNC(=O)c2nc3scc(COCc4ccc(C(=O)O)cc4)c3c(=O)[nH]2)c1,cell-free assay,competition with immobilised ligand,1 µM,87.2%
Cc1cnn2ncc(-c3ccnc(N(C)C)n3)c2c1,binding,,1 µM,91%
O=C(N1CCS(=O)(=O)CC1)N1C[C@H](c2ccc(OC(F)(F)F)cc2)C[C@H](c2nc(C3CC3)no2)C1,cell-free assay,competition with immobilised ligand,1 µM,100%
O=C(NCCCN1CCOCC1)c1ccc(Nc2nccc(-c3cc4ccccc4s3)n2)cc1,binding,competition with immobilised ligand,1 µM,32%
COc1ccc2cc(OCC3(C(=O)O)CN(C(=O)c4ccc(F)cc4)C3)ccc2c1,cell-free assay,competition with immobilised ligand,1 µM,88%
O=C(Nc1c[nH]nc1C(=O)NC1CCNCC1)c1cc(F)cc(F)c1,binding,competition with immobilised ligand,1 µM,100%
